From ChEMBL document CHEMBL4251567 (Eur J Med Chem, 2018)

Experiments:
[1] = target: Histone deacetylase 3 (Homo sapiens) (UniProt O15379); test: Inhibition of HDAC3 in human HeLa-S3 cell lysates assessed as remaining activity at 2 x 10^-5 M preincubated for 15 mins followed by HDAC-Glo substrate addition measured after 30 to 40 mins by […] relative to control
How it was run: (§1)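 Antibody-capture (ELISA-type) assay: HDAC antibody coated in carbonate/bicarbonate buffer pH 9.4, wells blocked with 5% milk in TBST. HeLa-S3 lysate added at 1 mg/mL for HDAC3, 1 h at 4 °C, then washed. Inhibitor in DMSO preincubated 15 min at RT in HDAC-Glo buffer. HDAC-Glo reagent added, luminescence read after 30-40 min. Concentrations are final. Background = no-antibody well; activity given as % of DMSO control.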

[2] = target: Histone deacetylase 3 (Homo sapiens) (UniProt O15379); test: Inhibition of HDAC3 in human HeLa-S3 cell lysates assessed as remaining activity at 4 x 10^-5 M preincubated for 15 mins followed by HDAC-Glo substrate addition measured after 30 to 40 mins by […] relative to control; how it was run: as §1
[3] = target: Histone deacetylase 2 (Homo sapiens) (UniProt Q92769); test: Inhibition of HDAC2 in human HeLa-S3 cell lysates assessed as remaining activity at 4 x 10^-5 M preincubated for 15 mins followed by HDAC-Glo substrate addition measured after 30 to 40 mins by […] relative to control
How it was run: (§2)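 Same antibody-capture format as the other class I isoforms. HeLa-S3 lysate added at 100 μg/mL for HDAC1 and HDAC2, 1 h at 4 °C, then washed. Inhibitor in DMSO preincubated 15 min at RT; HDAC-Glo reagent added and luminescence read after 30-40 min. Concentrations are final. Signal corrected against a well without antibody; activity expressed as % of DMSO control.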

[4] = target: Histone deacetylase 2 (Homo sapiens) (UniProt Q92769); test: Inhibition of HDAC2 in human HeLa-S3 cell lysates assessed as remaining activity at 1.6 x 10^-4 M preincubated for 15 mins followed by HDAC-Glo substrate addition measured after 30 to 40 mins by […] relative to control; how it was run: as §2
[5] = target: Histone deacetylase 1 (Homo sapiens) (UniProt Q13547); test: Inhibition of HDAC1 in human HeLa-S3 cell lysates assessed as remaining activity at 2 x 10^-5 M preincubated for 15 mins followed by HDAC-Glo substrate addition measured after 30 to 40 mins by […] relative to control
How it was run: (§3)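 HDAC1 was captured from HeLa-S3 lysate (100 μg/mL) onto wells precoated with anti-HDAC1 antibody (10 μg/mL, carbonate buffer pH 9.4) and milk-blocked, 1 h at 4 °C, then washed. Inhibitor in DMSO was added in HDAC-Glo buffer for 15 min at room temperature. HDAC-Glo reagent was added and luminescence read after 30-40 min. Concentrations are final. No-antibody background subtracted; % of DMSO control.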

[6] = target: Histone deacetylase 3 (Homo sapiens) (UniProt O15379); test: Inhibition of HDAC3 in human HeLa-S3 cell lysates assessed as remaining activity at 1 x 10^-5 M preincubated for 15 mins followed by HDAC-Glo substrate addition measured after 30 to 40 mins by […] relative to control; how it was run: as §1
[7] = target: Histone deacetylase 2 (Homo sapiens) (UniProt Q92769); test: Inhibition of HDAC2 in human HeLa-S3 cell lysates assessed as remaining activity at 8 x 10^-5 M preincubated for 15 mins followed by HDAC-Glo substrate addition measured after 30 to 40 mins by […] relative to control; how it was run: as §2
[8] = target: Histone deacetylase 1 (Homo sapiens) (UniProt Q13547); test: Inhibition of HDAC1 in human HeLa-S3 cell lysates assessed as remaining activity at 1.6 x 10^-4 M preincubated for 15 mins followed by HDAC-Glo substrate addition measured after 30 to 40 mins by […] relative to control; how it was run: as §3
[9] = target: Histone deacetylase 1 (Homo sapiens) (UniProt Q13547); test: Inhibition of HDAC1 in human HeLa-S3 cell lysates assessed as remaining activity at 8 x 10^-5 M preincubated for 15 mins followed by HDAC-Glo substrate addition measured after 30 to 40 mins by […] relative to control
[10] = target: Histone deacetylase 2 (Homo sapiens) (UniProt Q92769); test: Inhibition of HDAC2 in human HeLa-S3 cell lysates assessed as remaining activity at 2 x 10^-5 M preincubated for 15 mins followed by HDAC-Glo substrate addition measured after 30 to 40 mins by fluorimetric method relative to control; how it was run: as §2
[11] = target: Histone deacetylase 3 (Homo sapiens) (UniProt O15379); test: Inhibition of HDAC3 in human HeLa-S3 cell lysates assessed as remaining activity at 1.6 x 10^-4 M preincubated for 15 mins followed by HDAC-Glo substrate addition measured after 30 to 40 mins by […] relative to control; how it was run: as §1
[12] = target: Histone deacetylase 1 (Homo sapiens) (UniProt Q13547); test: Inhibition of HDAC1 in human HeLa-S3 cell lysates assessed as remaining activity at 1 x 10^-5 M preincubated for 15 mins followed by HDAC-Glo substrate addition measured after 30 to 40 mins by fluorimetric method relative to control; how it was run: as §3
[13] = target: Histone deacetylase 3 (Homo sapiens) (UniProt O15379); test: Inhibition of HDAC3 in human HeLa-S3 cell lysates assessed as remaining activity at 8 x 10^-5 M preincubated for 15 mins followed by HDAC-Glo substrate addition measured after 30 to 40 mins by […] relative to control; how it was run: as §1
[14] = target: Histone deacetylase 1 (Homo sapiens) (UniProt Q13547); test: Inhibition of HDAC1 in human HeLa-S3 cell lysates assessed as remaining activity at 4 x 10^-5 M preincubated for 15 mins followed by HDAC-Glo substrate addition measured after 30 to 40 mins by […] relative to control; how it was run: as §3
[15] = target: Histone deacetylase; test: Inhibition of HDAC in human HeLa-S3 cell lysates preincubated for 15 mins followed by HDAC-Glo substrate addition measured after 35 mins by fluorimetric method; type: protein assay
[16] = tested on: U-937; test: Cytotoxicity against human U937 cells assessed as cell viability at 8 x 10^-6 M after 44 hrs by MTT assay relative to control; type: functional; details: U-937, 44 h, read-out: Activity
[17] = target: T1, Histone deacetylase (Homo sapiens) (UniProt Q13547+O15379+Q9UBN7+Q92769+Q9UQL6+Q8WUI4+Q9BY41+Q96DB2+P56524+Q9UKV0+Q969S8); test: Inhibition of HDAC in human HeLa-S3 cell lysates assessed as residual activity at 1 x 10^-4 M preincubated for 15 mins followed by HDAC-Glo substrate addition measured after 35 mins by […] relative to control; type: protein assay
[18] = target: T1, Histone deacetylase (Homo sapiens); test: Inhibition of HDAC in human HeLa-S3 cell lysates assessed as residual activity at 2.5 x 10^-5 M preincubated for 15 mins followed by HDAC-Glo substrate addition measured after 35 mins by […] relative to control; type: protein assay
[19] = tested on: U-937; test: Cytotoxicity against human U937 cells assessed as cell viability at 6.4 x 10^-5 M after 44 hrs by MTT assay relative to control; type: functional; details: U-937, 44 h, read-out: Activity
[20] = target: T1, Histone deacetylase (Homo sapiens); test: Inhibition of HDAC in human HeLa-S3 cell lysates assessed as residual activity at 2 x 10^-4 M preincubated for 15 mins followed by HDAC-Glo substrate addition measured after 35 mins by fluorimetric method relative to control; type: protein assay
How it was run: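 Lysate (1 μg total protein) in HDAC-Glo buffer was preincubated with inhibitor in DMSO for 15 min at room temperature. HDAC-Glo substrate/developer reagent was added and luminescence read after 35 min. Concentrations are final. Signal corrected for a no-lysate blank; % of DMSO control.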

[21] = tested on: Jurkat; test: Cytotoxicity against human Jurkat cells assessed as cell viability at 1 uM after 44 hrs by MTT assay relative to control; type: functional; details: read-out: Activity

Chain of Histone deacetylase 3 (Homo sapiens) (O15379 whole entry): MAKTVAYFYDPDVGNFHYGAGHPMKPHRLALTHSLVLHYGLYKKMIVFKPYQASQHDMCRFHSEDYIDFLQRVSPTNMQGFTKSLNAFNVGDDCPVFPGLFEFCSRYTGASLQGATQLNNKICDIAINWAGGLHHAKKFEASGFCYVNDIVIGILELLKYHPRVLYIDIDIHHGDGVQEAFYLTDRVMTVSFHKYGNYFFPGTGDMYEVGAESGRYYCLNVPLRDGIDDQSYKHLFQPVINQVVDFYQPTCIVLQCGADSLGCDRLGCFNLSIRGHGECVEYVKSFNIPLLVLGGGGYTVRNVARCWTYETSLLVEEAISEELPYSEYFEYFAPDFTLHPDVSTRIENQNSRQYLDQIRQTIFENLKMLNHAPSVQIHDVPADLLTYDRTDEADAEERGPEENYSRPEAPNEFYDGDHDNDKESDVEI
Chain of Histone deacetylase 2 (Homo sapiens) (Q92769 whole entry, canonical isoform): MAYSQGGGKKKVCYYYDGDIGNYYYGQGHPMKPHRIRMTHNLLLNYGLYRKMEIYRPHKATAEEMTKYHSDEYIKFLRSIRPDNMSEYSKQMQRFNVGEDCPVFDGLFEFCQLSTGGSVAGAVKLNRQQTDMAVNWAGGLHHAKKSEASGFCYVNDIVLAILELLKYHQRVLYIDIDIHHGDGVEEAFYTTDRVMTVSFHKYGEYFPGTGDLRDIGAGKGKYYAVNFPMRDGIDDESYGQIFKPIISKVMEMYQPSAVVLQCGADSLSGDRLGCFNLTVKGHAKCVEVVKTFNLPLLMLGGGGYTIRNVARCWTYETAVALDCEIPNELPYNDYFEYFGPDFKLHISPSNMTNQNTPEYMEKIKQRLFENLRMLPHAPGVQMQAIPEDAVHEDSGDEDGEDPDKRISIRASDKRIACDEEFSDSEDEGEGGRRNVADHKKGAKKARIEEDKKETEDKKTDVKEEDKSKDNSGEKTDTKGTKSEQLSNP
Chain of Histone deacetylase 1 (Homo sapiens) (Q13547 whole entry): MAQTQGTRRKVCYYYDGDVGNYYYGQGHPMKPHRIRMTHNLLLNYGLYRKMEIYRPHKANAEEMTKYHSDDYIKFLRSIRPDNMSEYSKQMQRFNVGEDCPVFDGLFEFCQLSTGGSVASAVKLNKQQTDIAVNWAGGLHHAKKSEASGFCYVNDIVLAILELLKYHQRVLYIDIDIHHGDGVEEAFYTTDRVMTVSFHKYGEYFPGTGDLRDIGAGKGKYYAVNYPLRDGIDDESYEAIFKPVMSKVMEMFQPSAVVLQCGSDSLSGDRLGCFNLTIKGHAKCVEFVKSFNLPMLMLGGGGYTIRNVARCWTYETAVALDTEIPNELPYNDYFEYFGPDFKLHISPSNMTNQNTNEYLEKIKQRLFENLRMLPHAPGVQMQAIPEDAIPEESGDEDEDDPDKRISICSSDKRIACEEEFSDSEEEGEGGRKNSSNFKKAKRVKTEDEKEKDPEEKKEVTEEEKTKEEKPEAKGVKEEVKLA

| Structure (SMILES) | Activity [1] [%] | Activity [2] [%] | Activity [3] [%] | Activity [4] [%] | Activity [5] [%] | Activity [6] [%] | Activity [7] [%] | Activity [8] [%] | Activity [9] [%] | Activity [10] [%] | Activity [11] [%] | Activity [12] [%] | Activity [13] [%] | Activity [14] [%] | IC50 [15] [µM] | viability at 8 µM [16] [%] | Activity [17] [%] | Activity [18] [%] | viability at 64 µM [19] [%] | Activity [20] [%] | further results |
| --- | --- | --- | --- | --- | --- | --- | --- | --- | --- | --- | --- | --- | --- | --- | --- | --- | --- | --- | --- | --- | --- |
| O=C(CC[C@H](CCCC(=O)Nc1ccccc1)Cc1ccccc1)NO | 67 | 48 | 56 | 22 | 68 | 76 | 37 | 17 | 32 | 74 | 15 | 84 | 33 | 50 | – | – | – | – | – | – | – |
| CCC(CCCC(=O)Nc1ccccc1)CCC(=O)NO (configuration not stated) | – | – | – | – | – | – | – | – | – | – | – | – | – | – | 14 | – | – | – | – | – | – |
| O=C(CCC(CCCC(=O)Nc1ccccc1)Cc1ccccc1)NO (racemic) | 63 | 55 | 47 | 20 | 58 | 87 | 27 | 16 | 27 | 60 | 19 | 75 | 33 | 44 | 62 | 80 | 35 | 74 | 26 | 19 | viability at 1 µM [21]: 89% |
| CCCCCCC(CCCC(=O)Nc1ccccc1)CCC(=O)NO (configuration not stated) | 56 | 42 | 46 | 16 | 67 | 88 | 31 | 13 | 26 | 73 | 5 | 83 | 25 | 46 | 60 | 102 | 35 | 73 | 24 | 21 | viability at 1 µM [21]: 69% |
